The results in this text go back to paper PMC6369589 (Cell, 2019).

A word on the IC50: it is the concentration needed to halve the response being measured.

For assay [1], the target named is Ae. aegypti NPYLR7 (Aedes aegypti, UniProt U5N1H5). The assay is described as follows: GCaMP6s calcium cell-based assay, HEK293T cells expressing NPYLR7 and Gqα15. In short, it runs like this: (§1)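 HEK293T cells transiently co-transfected (Lipofectamine 2000) with 1 μg each of GCaMP6s, mouse Gqα15 and receptor plasmids. Cells were plated overnight in DMEM/FBS at 37°C, 5% CO2, then imaged in HBSS + 20 mM HEPES. Test agonist plus inhibitor added after 30 s baseline; GFP fluorescence read every 1 s for 5 min, normalized to baseline. Log(inhibitor)-response nonlinear fit; mean ± SD, 3 trials × 4 replicates.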

Assay [2] relates to Ae. aegypti NPYLR5. The assay is described as follows: GCaMP6s calcium cell-based assay, HEK293T cells expressing NPYLR5 and Gqα15. The conditions noted are these: dose-inhibition of TM30335 activation. More on the design: species or system Aedes aegypti. An outline of the steps: as §1
The subject of assay [3] is Ae. aegypti female mosquitoes. Nature of the assay: Miniport olfactometer host-seeking after Glytube drug-feeding. In kind it is in vivo, Aedes aegypti. The conditions noted are these: fed in protein-rich artificial blood-meal, assayed 2 days after feeding.

In the case of `N=C(N)NCCC[C@H](NC(=O)CC1(CC(=O)N2CCN(C3c4ccccc4NC(=O)c4ccccc43)CC2)CCCC1)C(=O)NCCn1c(=O)n(-c2ccccc2)n(-c2ccccc2)c1=O` (stereo partly drawn) [BIIE0246], in assay [1], the IC50 is 5.1 µM. Besides, the “effect on NPYLR5 responses to TM30335” value in assay [2] was “no effect”. Further, the “release from host-seeking suppression in miniport olfactometer” value in assay [3] is listed as “dose-dependent release from suppression”.
